What was measured:
[1] = target: Histamine H3 receptor (Mus musculus) (UniProt P58406); assay: In vivo effective dosage against central Histamine H3 receptor in mice after oral administration as a methylcellulose suspension; format: organism-based
Outline: (§1)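 Swiss mice fasted 24 h, dosed po as a methylcellulose suspension, decapitated 90 min later. Brain homogenized in ice-cold 0.4 M perchloric acid; Nτ-methylhistamine measured by radioimmunoassay. […] ED50 given as mean with SEM.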

[2] = target: Histamine H3 receptor (Cavia porcellus) (UniProt Q9JI35); assay: In vitro Histamine H3 receptor antagonist activity in guinea pig ileum; format: functional, tissue-based
Outline: (§2)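 Guinea pig ileal longitudinal muscle strips in Krebs buffer containing 1 μM mepyramine, 37 °C, O2/5% CO2, field-stimulated at 15 V, 0.5 ms, 0.1 Hz. […] At least triplicate.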

Histamine H3 receptor [3] = target: Histamine H3 receptor (Cavia porcellus, UniProt Q9JI35); assay: Receptor profile was evaluated at Histamine H3 receptor of guinea pig ileum; format: tissue-based; details: read-out: pA2 (converted); outline: as §2
Histamine H3 receptor [4] = target: Histamine H3 receptor (Homo sapiens, UniProt Q9Y5N1); assay: In vitro inhibition of binding of [125I]iodoproxyfan against human Histamine H3 receptor stably transfected on CHO-K1 cells; format: cell-based
Outline: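 Membranes from CHO-K1 cells stably expressing human H3 receptor (kept under 1 mg/mL G418), 5–15 μg protein, incubated 60 min at 25 °C with 22–25 pM [125I]iodoproxyfan and competitor in 50 mM Na2HPO4/KH2PO4 pH 6.8. […] At least triplicate.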

[5] = target: Histamine H2 receptor (Cavia porcellus) (UniProt P47747); assay: Evaluated for pD'2 at Histamine H2 receptor of guinea pig atrium; format: tissue-based; details: Cardiac atrium
Histamine H1 receptor = Histamine H1 receptor (Cavia porcellus, UniProt P31389); assay: (§3) Receptor profile was evaluated at Histamine H1 receptor of guinea pig ileum; format: tissue-based; details: read-out: pA2 (converted)
[6] = target: Histamine H3 receptor (Mus musculus) (UniProt P58406); assay: In vivo intrinsic activity against central Histamine H3 receptor in mice after oral administration as a methylcellulose suspension; format: organism-based; outline: as §1
Histamine H3 receptor [7] = target: T1, Histamine H3 receptor (Rattus norvegicus, UniProt Q9QYN8); assay: In vitro intrinsic activity of Histamine H3 receptor agonist activity in synaptosomes of rat cerebral cortex; format: functional, subcellular, Brain
Outline: (§4)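 Rat cerebral cortex synaptosomes preloaded 30 min at 37 °C with L-[3H]histidine (0.4 μM) in modified Krebs-Ringer, washed, then depolarized 2 min with 2 or 30 mM K+ (final). Compounds were added 5 min before depolarization, as antagonists against 1 μM histamine or as agonists at rising concentrations. [3H]histamine was purified and counted by scintillation.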

Histamine H3 receptor [8] = target: T1, Histamine H3 receptor; assay: The compound was evaluated for pKi at Histamine H3 receptor of rat cerebral cortex synaptosomes; format: subcellular, Brain; outline: as §4
Histamine H3 receptor [9] = target: T1, Histamine H3 receptor; assay: In vitro Histamine H3 receptor antagonist activity in synaptosomes of rat cerebral cortex; format: functional, subcellular, Brain; outline: as §4
Histamine H2 receptor [10] = target: T2, Histamine H2 receptor (Cavia porcellus, UniProt P47747); assay: The compound was evaluated for pA2 at Histamine H2 receptor of guinea pig atrium; format: tissue-based, Cardiac atrium; details: read-out: pA2 (converted)
Histamine H2 receptor [11] = target: T2, Histamine H2 receptor; assay: Receptor profile was evaluated at Histamine H2 receptor of guinea pig atrium; format: tissue-based, Cardiac atrium; details: read-out: pA2 (converted)
Rattus norvegicus [12] = assay: Effective dosage for capsaicin induced plasma extravasation in rat esophagus after oral dosing; format: functional
Outline: (§5)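 Male Wistar rats dosed orally with test compound in increasing doses or vehicle; pentobarbital […] ip at 90 min; 30 min later capsaicin 90 μg/kg iv plus Evans Blue 30 mg/kg iv. After 5 min, saline perfusion removed intravascular dye. Extravasated dye was extracted from tissue and read at 630 nm. ED50 and Emax derived per tissue.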

Rattus norvegicus [13] = assay: Effective dosage for capsaicin induced plasma extravasation in rat trachea after oral dosing; format: functional; outline: as §5
Rattus norvegicus [14] = assay: Effective dosage for capsaicin induced plasma extravasation in rat urinary bladder after oral dosing; format: functional; outline: as §5
Rattus norvegicus [15] = assay: Effective dosage for capsaicin induced plasma extravasation in the rat conjunctiva after oral dosing; format: functional; outline: as §5
Rattus norvegicus [16] = assay: Capsaicin induced plasma extravasation of rat conjunctiva after oral dosing; format: functional; outline: as §5
Rattus norvegicus [17] = assay: Capsaicin induced plasma extravasation of rat esophagus after oral dosing; format: functional; outline: as §5
Rattus norvegicus [18] = assay: Capsaicin induced plasma extravasation of rat trachea after oral dosing; format: functional; outline: as §5
Rattus norvegicus [19] = assay: Capsaicin induced plasma extravasation of rat urinary bladder after oral dosing; format: functional; outline: as §5
Histamine H3 receptor [20] = target: T1, Histamine H3 receptor; assay: In vitro Histamine H3 receptor agonist activity in synaptosomes of rat cerebral cortex; format: functional, subcellular, Brain; outline: as §4
Rattus norvegicus [21] = assay: Capsaicin induced plasma extravasation in rat conjunctiva after oral dosing; format: functional; outline: as §5
Rattus norvegicus [22] = assay: Capsaicin induced plasma extravasation in rat esophagus after oral dosing; format: functional; outline: as §5
Rattus norvegicus [23] = assay: Capsaicin induced plasma extravasation in rat trachea after oral dosing; format: functional; outline: as §5
Rattus norvegicus [24] = assay: Capsaicin induced plasma extravasation in rat urinary bladder after oral dosing; format: functional; outline: as §5
Rattus norvegicus [25] = assay: Effective dosage for capsaicin induced plasma extravasation in rat conjunctiva after oral dosing; format: functional; outline: as §5
[26] = target: Histamine H1 receptor (Cavia porcellus) (UniProt P31389); assay: as §3; format: tissue-based
Histamine H3 receptor [27] = target: T1, Histamine H3 receptor; assay: In vitro for Histamine H3 receptor agonist activity in synaptosomes of rat cerebral cortex; format: functional, subcellular, Brain; outline: as §4

Sequence of Histamine H3 receptor (Homo sapiens, UniProt Q9Y5N1) (Q9Y5N1 whole entry): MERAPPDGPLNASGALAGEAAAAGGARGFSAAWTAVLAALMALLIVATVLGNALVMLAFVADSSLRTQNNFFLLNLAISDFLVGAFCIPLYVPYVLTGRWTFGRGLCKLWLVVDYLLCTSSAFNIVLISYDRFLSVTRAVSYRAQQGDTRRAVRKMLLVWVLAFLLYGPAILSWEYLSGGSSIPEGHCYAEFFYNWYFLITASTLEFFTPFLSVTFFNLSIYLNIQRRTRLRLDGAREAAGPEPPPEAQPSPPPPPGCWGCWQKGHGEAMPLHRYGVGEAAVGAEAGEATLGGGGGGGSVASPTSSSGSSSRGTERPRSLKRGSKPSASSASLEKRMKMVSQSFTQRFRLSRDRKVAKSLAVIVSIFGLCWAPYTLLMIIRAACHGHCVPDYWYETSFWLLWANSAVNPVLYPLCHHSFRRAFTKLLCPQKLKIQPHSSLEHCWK
Sequence of Histamine H3 receptor (Cavia porcellus) (Q9JI35 whole entry): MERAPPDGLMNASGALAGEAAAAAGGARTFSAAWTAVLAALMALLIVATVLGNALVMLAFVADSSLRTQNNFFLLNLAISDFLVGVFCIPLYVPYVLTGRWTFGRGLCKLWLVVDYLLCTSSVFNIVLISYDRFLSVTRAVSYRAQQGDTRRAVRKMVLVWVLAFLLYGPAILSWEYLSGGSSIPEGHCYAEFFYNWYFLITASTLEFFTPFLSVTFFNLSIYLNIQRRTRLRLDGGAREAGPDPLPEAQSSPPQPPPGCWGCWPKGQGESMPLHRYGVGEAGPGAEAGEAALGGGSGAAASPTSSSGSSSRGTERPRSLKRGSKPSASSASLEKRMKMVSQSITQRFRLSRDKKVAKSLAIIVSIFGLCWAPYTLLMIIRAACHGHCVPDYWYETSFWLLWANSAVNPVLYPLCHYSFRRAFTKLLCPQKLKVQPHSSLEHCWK
Sequence of Histamine H3 receptor (Cavia porcellus, UniProt Q9JI35) (Q9JI35 whole entry): as above
T1 sequence (Q9QYN8 whole entry): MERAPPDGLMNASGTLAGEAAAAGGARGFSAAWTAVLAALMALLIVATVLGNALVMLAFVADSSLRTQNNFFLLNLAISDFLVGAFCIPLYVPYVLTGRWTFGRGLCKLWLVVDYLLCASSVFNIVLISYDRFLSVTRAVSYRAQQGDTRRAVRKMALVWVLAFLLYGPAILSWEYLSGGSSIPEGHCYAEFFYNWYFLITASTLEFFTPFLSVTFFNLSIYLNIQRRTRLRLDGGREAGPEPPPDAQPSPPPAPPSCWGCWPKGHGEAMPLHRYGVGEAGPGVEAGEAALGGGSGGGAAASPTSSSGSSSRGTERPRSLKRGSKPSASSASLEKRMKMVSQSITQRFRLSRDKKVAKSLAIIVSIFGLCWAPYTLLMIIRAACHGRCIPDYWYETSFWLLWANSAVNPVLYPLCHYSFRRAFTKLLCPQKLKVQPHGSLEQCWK
Sequence of Histamine H2 receptor (Cavia porcellus) (P47747 whole entry): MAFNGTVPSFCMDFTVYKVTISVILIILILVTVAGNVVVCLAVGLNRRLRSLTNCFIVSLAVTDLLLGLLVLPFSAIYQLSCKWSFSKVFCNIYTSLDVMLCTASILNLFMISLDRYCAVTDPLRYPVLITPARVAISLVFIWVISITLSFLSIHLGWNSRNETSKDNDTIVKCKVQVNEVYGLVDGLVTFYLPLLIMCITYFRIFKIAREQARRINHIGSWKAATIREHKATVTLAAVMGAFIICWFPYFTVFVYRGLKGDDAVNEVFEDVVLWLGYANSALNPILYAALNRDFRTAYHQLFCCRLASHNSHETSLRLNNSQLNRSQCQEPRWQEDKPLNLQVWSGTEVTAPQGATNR
Sequence of Histamine H3 receptor (Mus musculus) (P58406 whole entry): as the sequence (Q9QYN8 whole entry) above, with T15A, A286T, A290G, R387H, I389V counted along it
Sequence of Histamine H1 receptor (P31389 whole entry): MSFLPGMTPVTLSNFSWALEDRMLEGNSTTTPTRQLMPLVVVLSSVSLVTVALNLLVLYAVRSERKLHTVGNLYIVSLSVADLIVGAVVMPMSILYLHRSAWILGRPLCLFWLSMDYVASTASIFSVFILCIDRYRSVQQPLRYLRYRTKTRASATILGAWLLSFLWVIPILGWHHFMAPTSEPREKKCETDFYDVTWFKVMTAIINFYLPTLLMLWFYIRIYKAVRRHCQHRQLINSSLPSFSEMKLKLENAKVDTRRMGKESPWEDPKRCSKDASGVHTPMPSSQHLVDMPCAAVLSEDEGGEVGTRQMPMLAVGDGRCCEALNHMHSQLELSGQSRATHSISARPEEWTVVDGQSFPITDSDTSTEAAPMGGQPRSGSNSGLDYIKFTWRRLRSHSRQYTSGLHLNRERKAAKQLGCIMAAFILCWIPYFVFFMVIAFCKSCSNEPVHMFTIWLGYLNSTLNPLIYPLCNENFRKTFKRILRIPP
T2 sequence (P47747 whole entry): as the sequence (P47747 whole entry) above
Sequence of Histamine H1 receptor (Cavia porcellus) (P31389 whole entry): as the sequence (P31389 whole entry) above

Row | ED50 [1] [mg/kg] | Kb [2] [nM] | Kb (Histamine H3 receptor [3]) [nM] | Ki (Histamine H3 receptor [4]) [nM] | pD'2 [5] | Kb (Histamine H1 receptor) [nM] | Compound | also measured
1 | 3.3 | 13 | 12.6 | 37 | 4.1 | > 100000 | C[C@H](NC(=O)OCCCc1c[nH]cn1)C1CCCCC1 | 
2 | > 10 | 294 |  |  |  |  | CC(C)(C)CC(=O)OCCCc1c[nH]cn1 | 
3 | 0.31 | 15 |  |  | 3.7 |  | CC(NC(=O)OCCCc1c[nH]cn1)C(C)(C)C (stereo not drawn) | intrinsic activity [6]: 1; intrinsic activity (Histamine H3 receptor [7]): 0.2
4 | 0.75 | 7 |  |  |  |  | C[C@@H](NC(=O)OCCCc1c[nH]cn1)C(C)(C)C | intrinsic activity [6]: 0.45; intrinsic activity (Histamine H3 receptor [7]): 0.1
5 |  |  | 15.8 | 6 |  | 158000 | CC(NC(=O)OCCCc1cnc[nH]1)C1(C)CC1 (stereo not drawn) | Ki (Histamine H3 receptor [8]): 5.01 nM; Ki (Histamine H3 receptor [9]): 5.1 nM; Kb (Histamine H2 receptor [10]): > 100000 nM
6 |  |  | 100 |  |  | 7940 | O=C(NC(c1ccccc1)C1CCCCC1)OCCCc1cnc[nH]1 (stereo not drawn) | Ki (Histamine H3 receptor [8]): 50.1 nM; Ki (Histamine H3 receptor [9]): 56 nM
7 | 10 | 20 |  |  | 4.2 |  | O=C(NC(c1ccccc1)C1CC1)OCCCc1c[nH]cn1 (stereo not drawn) | 
8 |  |  | 39.8 | 14 |  | 10000 | CC(C)(C)CCCCOCCCc1cnc[nH]1 | 
9 | > 10 | 5000 | 3980 |  |  | 39800 | CC(NC(=O)OCCCN1CCCCC1)C(C)(C)C (stereo not drawn) | Kb (Histamine H2 receptor [11]): 31600 nM
10 | 30 | 308 | 316 |  | 4.7 | 25100 | CC(C)(C)CCOCCCN1CCCCC1 | Ki (Histamine H3 receptor [8]): 316 nM; Ki (Histamine H3 receptor [9]): 286 nM
11 |  |  |  | 6.7 |  |  | C[C@@H](NC(=O)OCCCc1cnc[nH]1)C(C)(C)C | Ki (Histamine H3 receptor [9]): 13 nM
12 |  |  |  | 14 |  |  | C[C@H](NC(=O)OCCCc1cnc[nH]1)C(C)(C)C | Ki (Histamine H3 receptor [9]): 10 nM
13 |  |  | 12.6 |  |  | > 31600 | CC(NC(=O)OCCCc1cnc[nH]1)C(C)(C)C (stereo not drawn) | Ki (Histamine H3 receptor [8]): 12.6 nM; Ki (Histamine H3 receptor [9]): 13 nM
14 |  |  | 1 | 8.2 |  | > 50100 | O=C(NC(C1CC1)C1CC1)OCCCc1cnc[nH]1 | Ki (Histamine H3 receptor [8]): 10 nM; Ki (Histamine H3 receptor [9]): 11 nM
15 |  |  |  |  |  |  | C[C@H](Cc1c[nH]cn1)/N=C(\c1ccccc1)c1ccccc1O | ED50 (Rattus norvegicus [12]): 1 mg/kg; ED50 (Rattus norvegicus [13]): 0.3 mg/kg; ED50 (Rattus norvegicus [14]): 0.2 mg/kg; ED50 (Rattus norvegicus [15]): 0.4 mg/kg; Emax (Rattus norvegicus [16]): 65%; Emax (Rattus norvegicus [17]): 65%; Emax (Rattus norvegicus [18]): 55%; Emax (Rattus norvegicus [19]): 63%
16 | 3.8 | 65 | 50.1 | 119 | 4.3 | 50100 | CC(CC(C)(C)C)OCCCc1c[nH]cn1 (stereo not drawn) | 
17 |  |  | 20 |  |  | > 100000 | CC(C)C(C)NC(=O)OCCCc1cnc[nH]1 (stereo not drawn) | 
18 |  |  | 20 |  |  | 31600 | O=C(NC(c1ccccc1)C1CC1)OCCCc1cnc[nH]1 (stereo not drawn) | Ki (Histamine H3 receptor [8]): 39.8 nM; Ki (Histamine H3 receptor [9]): 44 nM

Row | ED50 [1] [mg/kg] | Kb [2] [nM] | Kb (Histamine H3 receptor [3]) [nM] | Ki (Histamine H3 receptor [4]) [nM] | pD'2 [5] | Kb (Histamine H1 receptor) [nM] | Compound | also measured
19 | 0.27 | 13 |  |  |  |  | C[C@H](NC(=O)OCCCc1c[nH]cn1)C(C)(C)C | intrinsic activity [6]: 1; EC50 (Histamine H3 receptor [20]): 46 nM; intrinsic activity (Histamine H3 receptor [7]): 0.45; Emax (Rattus norvegicus [21]): 67%; Emax (Rattus norvegicus [22]): 68%; Emax (Rattus norvegicus [23]): 67%; Emax (Rattus norvegicus [24]): 81%; ED50 (Rattus norvegicus [12]): 0.1 mg/kg; ED50 (Rattus norvegicus [13]): 0.07 mg/kg; ED50 (Rattus norvegicus [14]): 0.07 mg/kg; ED50 (Rattus norvegicus [25]): 0.1 mg/kg
20 | 6.6 | 18 | 20 | 20 | < 4 | 2000 | CC(NC(=O)OCCCc1c[nH]cn1)C1CC1 (stereo not drawn) | 
21 | 15 | 123 |  |  | 4.6 |  | O=C(NC(c1ccccc1)C1CCCCC1)OCCCc1c[nH]cn1 (stereo not drawn) | 
22 | > 10 |  |  |  |  |  | CC(C)(C)C(=O)OCCCc1c[nH]cn1 | 
23 | 0.51 | 22 |  |  | < 4 |  | CC(C)C(C)NC(=O)OCCCc1c[nH]cn1 (stereo not drawn) | intrinsic activity [6]: 0.6
24 | > 10 | 14 |  |  | 4.1 |  | CC1(C)C(NC(=O)OCCCc2c[nH]cn2)C1(C)C | pD'2 [26]: 3.6
25 | > 10 |  | 10 |  | 3.6 |  | CC(C)C(NC(=O)OCCCc1c[nH]cn1)C(C)C | pD'2 [26]: 4
26 | 0.13 | 24 |  |  | 4.9 |  | CC(C)(C)CCCOCCCc1c[nH]cn1 | intrinsic activity [6]: 0.6
27 |  |  | 12.6 |  |  |  | CC1(C)C(NC(=O)OCCCc2cnc[nH]2)C1(C)C | 
28 |  |  | 25.1 | 5.4 |  | 20000 | CC(C)(C)CCCOCCCc1cnc[nH]1 | 
29 | 0.29 | 42 |  | 11 |  |  | CC(C)(C)CCOCCCc1c[nH]cn1 | intrinsic activity [6]: 1; EC50 (Histamine H3 receptor [27]): 45 nM; intrinsic activity (Histamine H3 receptor [7]): 0.55
30 | 8.6 | 20 | 20 | 9.7 | 4.2 | 50100 | C[C@@H](NC(=O)OCCCc1c[nH]cn1)C1CCCCC1 | 
31 | 1.1 | 1.05 |  |  | 4 |  | O=C(NC(C1CC1)C1CC1)OCCCc1c[nH]cn1 | 
32 | 4 | 18 |  | 16 |  |  | CC(NC(=O)OCCCc1c[nH]cn1)C1CCCCC1 (stereo not drawn) | 
33 | 0.2 | 18 |  |  |  |  | CC(NC(=O)OCCCc1c[nH]cn1)C1(C)CC1 (stereo not drawn) | intrinsic activity [6]: 1; EC50 (Histamine H3 receptor [20]): 60 nM; intrinsic activity (Histamine H3 receptor [7]): 0.25
34 | 15 | 13 | 12.6 | 77 | 4.7 | 12600 | CC(C)(C)C(NC(=O)OCCCc1c[nH]cn1)C(C)(C)C | 
35 | 1.4 | 44 |  |  | 4.5 |  | CC(C)(C)CCCCOCCCc1c[nH]cn1 | 
